Assay results gathered from unrelated publications.
Each line is one published result; the experiments were not run side by side.
Effect on: metabolic stability
Species: human

| SMILES | system | setting | half-life [min] |
| --- | --- | --- | --- |
| CCCCOC(=O)NS(=O)(=O)c1sc(CC(C)C)cc1-c1ccc(OC(F)(F)F)c(Cn2ccnc2)c1 | liver microsomes | 1 µM, pH 7.4 | 10 |
| CCN(CC)CCNC(=O)c1c(C)[nH]c(/C=C2\C(=O)Nc3ccc(F)cc32)c1C | liver microsomes | 1 µM, pH 7.4 | 37.4 |
| O=C(CC1Cc2ccccc2C1)N[C@H](CN1CCCC1)[C@H](O)c1ccc(OC(F)(F)F)cc1 | liver microsomes | 1 µM, pH 7.4 | 84 |
| NCc1ccccc1 | hepatocytes | 5 µM | 76.3 |
| CC[C@@H]1C=CC(=O)O[C@@H]1C[C@@H](O)[C@H](C)[C@H](O)[C@@H](C)Cc1ccc(F)cc1 | liver microsomes | – | < 7.7 |
| CCCCOC(=O)NS(=O)(=O)c1sc(CC(C)C)cc1-c1ccc2c(c1)CN(C(C)=O)C2 | liver microsomes | 1 µM, pH 7.4 | 2.4 |
| O=C(c1ccc(F)cc1)C1CCN(CCn2c(=O)[nH]c3ccccc3c2=O)CC1 | liver microsomes | – | 38.8 |
| CC[C@@H]1C=CC(=O)O[C@@H]1C[C@@H](O)[C@H](C)[C@H](OC)[C@@H](C)Cc1ccc(F)cc1 | liver microsomes | – | 3.3 |
| COc1ccc(-c2ocnc2C(=O)NCCCn2cncn2)cc1Cl | liver microsomes | – | 78.7 |
| O=C(OC(C(F)(F)F)C(F)(F)F)N1CCc2ccccc2C1 | liver microsomes | – | 21 |
| O=C(O)Cc1ccccc1Nc1c(Cl)cccc1Cl | hepatocytes | 1 µM | 18.4 |
| COc1ccc(CNc2c(CO)cnc3c(C4CC4)cc(C#N)cc23)cc1Cl | liver microsomes | – | 19.5 |
| CCS(=O)(=O)Nc1ccc(OCCOCCOCCOCCOc2ccc(NS(=O)(=O)CC)cc2-c2cn(C)c(=O)c3ccccc23)c(-c2cn(C)c(=O)c3ccccc23)c1 | liver microsomes | – | < 2.3 |
| Cc1cccc(-n2ncc(Br)c(Br)c2=O)c1 | liver microsomes | – | 7.1 |
| CCOC(=O)NS(=O)(=O)c1sc(CC(C)C)cc1-c1ccc2c(c1)CN(C(C)=O)C2 | liver microsomes | 1 µM, pH 7.4 | 7.8 |
| Cc1ccc(S(=O)(=O)Nc2cccc(-c3nnn[nH]3)c2)cc1C(F)(F)F | liver microsomes | – | 4 |
| O=C(N[C@H](Cc1c[nH]c2ccccc12)C(=O)Nc1ccncc1)c1ccc(-c2cc(F)ccc2F)cc1F | liver microsomes | – | 17 |
| CC(C)NCC(O)COc1cccc2ccccc12 (stereo not shown) | liver microsomes | 1 µM, pH 7.4 | 58.6 |
| C/C=C/C[C@H](C)[C@@H](OC)[C@@H](C)[C@H](O)C[C@H]1OC(=O)C=C[C@H]1CC | liver microsomes | – | < 7 |
| CCSC1CC(=O)C(C)(CCC(=O)Nc2c(O)ccc(C(=O)O)c2O)C2C3CC4CC12CC4(C)O3 (stereo not shown) | liver microsomes | – | 22 |
| O=C1CCN(C(=O)Nc2ccc(F)c(Cl)c2)[C@H]2CCCC[C@@H]12 (relative stereo) | liver microsomes | – | > 56 |
| CCCCOC(=O)NS(=O)(=O)c1sc(CC(C)C)cc1-c1ccc2c(c1)CN(C(C)=O)CC2 | liver microsomes | 1 µM, pH 7.4 | 5.4 |
| COc1ccc2cc(C(=O)Nc3ccc4c(c3)CN(C3CCC(=O)NC3=O)C4=O)ccc2c1 (stereo not shown) | liver microsomes | 2 µM, 1 h | 3.8 |
| Cc1cnc(Nc2ccc(C(=O)NC3CCNCC3)c(F)c2)nc1Nc1cc(NS(=O)(=O)C(C)(C)C)cc(C(=O)NCCOCCOCCOCCC(=O)N2CCC(NC(=O)c3ccc(Nc4ncc(C)c(Nc5ccc(Cl)c(NS(=O)(=O)C(C)(C)C)c5)n4)cc3F)CC2)c1 | liver microsomes | – | 8.2 |
| CCN(CC)S(=O)(=O)c1ccc(S(=O)(=O)N2CCC[C@@H](C(=O)N3CCC(F)(F)CC3)C2)cc1 | liver microsomes | 1.05 µM | 2.7 |
| O=S(=O)(Nc1cccc(-c2nnn[nH]2)c1)c1cc(Cl)c(Cl)cc1Cl | liver microsomes | – | 88 |
| CC[C@@H]1C=CC(=O)O[C@@H]1C[C@@H](O)[C@H](C)[C@H](OC)[C@@H](C)Cc1ccccc1 | liver microsomes | – | 5.4 |
| CO[C@@H](C[C@H]1C(C)=CC[C@@H]2[C@]3(C)C[C@H](O[C@@H]4O[C@@H](C)[C@H](OC(=O)c5cccc(O)c5)[C@@H](O[C@@H]5O[C@H](CO)[C@@H](O)[C@H](O)[C@H]5NC(C)=O)[C@H]4O)[C@@H](O)C(C)(C)[C@H]3CC[C@]21C)[C@H](N)C(=O)O.O=C(O)C(F)(F)F | hepatocytes | 1 µM | > 360 |
